Compound activity: PubChem, Broad Institute
rRNA inh HTS – reduced GFP signal of wild-type E. coli, primary screen, bacterial rRNA inhibitor project, GFP/RFP fluorescence, OD600, single point; AID 720706, 2013; GFP signal change (wild-type ribosome), % (no concentration beside the values); 350,000 tested, 1.6% active; E. coli WT GFP vs humanized-ribosome RFP mutants, 24 h; active compounds read low; DMSO median 0, no signal -100;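 active means significant combined selectivity score with lowered wild-type GFP, culture density cut under 30%, mutant RFP and density less affected; inactive means any of these conditions unmet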
SIRT5 inh – SIRT5 desuccinylase inhibitors, primary screen, biochemical, fluorescence imaging, single point, set 5; NAD-dependent protein deacylase sirtuin-5, mitochondrial (Homo sapiens), Q9NXA8; Purified SirT5, succinyl-peptide AMC, trypsin-coupled fluorescence; inhibition, % at 15 µM; 330,000 tested, 1.1% active; in the data active means inhibition above about 15%; inconclusive means no clear call, values can overlap the other calls
Target sequence (Q9NXA8 whole entry, looked up): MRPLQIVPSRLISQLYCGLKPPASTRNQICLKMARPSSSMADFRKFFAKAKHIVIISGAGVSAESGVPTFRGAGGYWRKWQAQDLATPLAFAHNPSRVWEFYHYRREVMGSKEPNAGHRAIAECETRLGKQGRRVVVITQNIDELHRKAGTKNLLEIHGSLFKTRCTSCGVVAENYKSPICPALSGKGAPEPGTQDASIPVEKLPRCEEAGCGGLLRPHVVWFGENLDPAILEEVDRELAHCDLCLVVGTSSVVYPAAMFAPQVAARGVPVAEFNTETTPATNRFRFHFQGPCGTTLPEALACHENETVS
PGC1a acetyl inh – inhibitors of PGC1a acetylation signal, primary screen, cell-based, U2OS, AlphaScreen, inhibitor mode. AlphaScreen anti-acetyl-lysine; with virally co-expressed GCN5 acetyltransferase. inhibition, % at 15.6 µM. 350,000 tested, 0.17% active;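 active means every replicate shows inhibition of at least 40%; inconclusive means mean inhibition at least 40% but some replicate below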;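 further: 0% = neutral control wells and 100% = positive control wells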
S100A4 MyoIIA – inhibitors of S100A4-myosin IIA peptide binding, primary screen, biochemical, fluorescence polarization, TAMRA-MyoIIA peptide; inhibition, % at 10.7 µM; Protein S100-A4 (Homo sapiens), P26447; AID 652163, 2013; 360,000 tested, 0.14% active;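 active means mean inhibition of at least 70% across replicates, with every replicate also reaching that level; inconclusive means mean inhibition reaches 70% but some replicates fall short; inactive means mean inhibition below 70%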
Target sequence (P26447 whole entry, looked up): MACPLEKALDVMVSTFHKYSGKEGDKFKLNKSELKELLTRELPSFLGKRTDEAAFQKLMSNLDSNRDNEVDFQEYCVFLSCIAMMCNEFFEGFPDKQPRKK
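Material: human S100A4 monomer with TAMRA-labelled myosin IIA peptide; buffer or medium: HEPES pH 7.2 with CaCl2, KCl, NaCl, DTT, Triton; compound dosing: one concentration per compound; schedule: 5 min incubation before reading; benchmarks: neutral control DMSO, positive control TFP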
Cneo AK release – Cryptococcus neoformans cell lysis inducers, primary screen, AK release luminescence, single concentration. C. neoformans lysis, adenylate kinase release luminescence, 4 h; normalised: neutral wells 0, clomiphene wells 100. lysis activity, % at 15 µM. 360,000 tested, 0.2% active. AID 651654, 2012;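 active means mean lysis activity across replicates of at least 80%, whatever share of replicates individually reach that level; inactive means mean lysis activity below 80%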
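Schedule: static 4 h at 37 °C with compound, 1 h detection; system: C. neoformans cells; benchmarks: Clomiphene as positive control; buffer or medium: fresh YPD medium; measure: luminescence rise reflecting yeast cell lysis; measured by: luminescent adenylate kinase detection reagent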
C2C12 statin – suppressors of statin myotoxicity in C2C12 myotubes, primary screen, cell-based, single point, plate reader; C2C12 myotubes + simvastatin, ATP luminescence, 48 h; scaled: DMSO 0, geranylgeraniol control 100; rescue of ATP level, % at 7.49 µM; 330,000 tested, 0.78% active;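 active means mean ATP rescue above about 67%, or every replicate alone reaching that limit, limit read from the data, passing the limit was not always enough; inconclusive means no clear call, values can overlap the other calls; inactive means mean under the limit and some replicate under it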;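 further: myotubes were challenged with 10 µM simvastatin during compound exposure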
* marks the source's active call; other numbers are inactive results; ? = inconclusive; / = no result given. Only some compounds are listed: those with a hit (about 3% of all), similar ones and a draw of the others.

SMILES	rRNA inh HTS	SIRT5 inh	PGC1a acetyl inh	S100A4 MyoIIA	Cneo AK release	C2C12 statin
Cc1nc2c(=O)n(C)c(=O)nc-2n(C)n1	/	/	77.5*	/	/	/
CN(C)Cc1c[nH]c2cc([N+](=O)[O-])ccc12	-2.7	16.5*	-1.9	5.2	1.1	1.3
Cc1ccc(C[n+]2c(-c3ccc(C)cc3)cc(-c3ccc(C)cc3)cc2-c2ccc(C)cc2)cc1	/	/	67.2*	/	-2.8	-165.3
CN1CCN(c2ccc(S(=O)(=O)C(F)(F)F)cc2[N+](=O)[O-])CC1	3.4	20.5*	-1.8	-20.0	1.6	/
COC(=O)[C@H]1[C@H](CO)[C@H]2Cn3c(ccc(-c4ccc(OC)cc4)c3=O)[C@@H]1N2C(=O)c1ccccc1F	-1.4	-57.3	/	-24.0	-9.6	-7.3
Cc1ccc(OC(=O)N(C)C[C@@H]2OCc3ccccc3-c3c(n(C)c4ccccc34)C(=O)N([C@@H](C)CO)C[C@H]2C)cc1	-1.8	8.3	/	-4.3	/	/
COc1ccc(C(CC(=O)c2ccc3c(c2)OCO3)c2c(O)c3ccccc3oc2=O)cc1OC (stereo not drawn)	-29.8*	-2.2	/	7.6	-0.7	15.9
CC1(C)N(O)C2CCCCC2N1O (stereo not drawn)	/	/	0.7	/	21.1	107.2*
CC(C)OP(=O)(OC(C)C)C(NCc1ccccc1)c1ccccc1 (stereo not drawn)	-20.4*	-8.6	3.1	-0.4	-1.2	/
O=C(O)[C@@H]1[C@@H](CO)[C@@H]2Cn3c(ccc(-c4ccncc4)c3=O)[C@H]1N2C(=O)C1CC1	4.2	/	/	/	/	29.2
CCOC(=O)c1cnc(SCc2ccc(Cl)c(Cl)c2)nc1N1CC1	-7.9*	-0.8	-0.3	-1.7	1.1	-6.8
C[C@@H]1CN([C@@H](C)CO)C(=O)c2c(c3ccccc3n2C)-c2ccccc2CO[C@H]1CN(C)C(=O)Oc1ccccc1	-3.6	2.9	/	7.4	/	/
O=C(Cc1cccnc1)N1CCCCN2[C@H](CO)[C@@H](c3ccc(C#CC4CC4)cc3)[C@H]2C1	/	0.1	14.6	-0.3	51.2	/
C=CCOC(=O)C1=C(C)OC(N)=C(C#N)C12C(=O)N(CN1CCOCC1)c1ccccc12 (stereo not drawn)	/	/	-1.9	/	2.4	111.2*
Cc1cccc(NP(C)(=O)c2nc3c(s2)CCCC3)c1 (stereo not drawn)	6.3	-1.4	11.7	-10.4	-2.5	142.7*
CCN1[C@@H]2c3ccc(-c4cccc(C(=O)N(C)C)c4)c(=O)n3C[C@H]1[C@H](CO)[C@H]2C(=O)OC	0.4	-2.5	/	63.4	-5.6	-6.2
CC(N)C(=O)NC1C2C(=C(O)CC(O)C2O)C(=O)OC1(C)C(Cl)Cl (stereo not drawn)	-52.3	/	74.0*	-2.7	/	/
CN(C)c1ccc(/C=C/[N+](=O)[O-])cc1	-17.6*	-4.4	/	-2.0	/	/
CSc1ccc(CNC2CN3CCC2CC3)cc1 (stereo not drawn)	5.3	28.8*	3.5	2.6	2.1	-2.8
O=C(CN1CCCC1)Nc1ccc(Cl)cc1C(=O)c1ccccc1	9.3	15.1*	-1.0	-8.8	/	/
C[C@H]1CCC/C=C/C2C[C@H](O)CC2[C@H](O)/C=C/C(=O)O1 (stereo partly drawn)	/	/	72.2*	/	-0.4	-108.6
OCCNCCc1c[nH]c2ccc(OCc3ccccc3)cc12	5.8	19.9*	0.2	-3.1	1.8	-0.3
C=C1C(=O)O[C@@H]2C[C@@H](C)[C@@H]3C4OC4C(=O)[C@@]3(C)[C@@H](O)[C@H]12 (stereo partly drawn)	-1.5	/	-370.1	-5.2	-0.2	79.8*
COc1ccc(-n2nnnc2C(CCc2ccccc2)N2CCC3(CC2)C(=O)NCN3c2ccccc2)cc1 (stereo not drawn)	9.2	12.4	-11.9	5.8	-0.5	-19.5
c1cc(-c2ccc(C3[C@H]4CNC[C@@H]3N4CC3CC3)cc2)ccn1 (stereo partly drawn)	6.2	1.2	-1.6	3.6	/	/
SMILES	rRNA inh HTS	SIRT5 inh	PGC1a acetyl inh	S100A4 MyoIIA	Cneo AK release	C2C12 statin
Cc1cccc(S(=O)(=O)N2[C@@H]3Cn4c(ccc(-c5ccncc5)c4=O)[C@H]2[C@@H](C(=O)O)[C@@H]3CO)c1	3.7	-59.0	/	9.4	1.6	-3.7
CCOc1ccccc1OCC(=O)Nc1ccc(Cl)cc1C(=O)c1ccccc1	9.9	-2.8	-3.4	-1.8	-1.6	/
COC(=O)[C@@H]1[C@@H](CO)[C@@H]2Cn3c(ccc(-c4cccc(OC)c4)c3=O)[C@H]1N2CC1CC1	-2.9	-4.4	/	9.5	-3.1	6.4
O=C([C@H]1N[C@H]2c3cccc(=O)n3C[C@H]2[C@@H]1CO)N1CCCCC1	2.3	/	/	/	/	/
OCCNc1c2c(nc3ccccc13)CCCC2	/	/	61.6	/	-2.6	-27.8
COc1cc2c(cc1OC)CN(c1ccc([N+](=O)[O-])c(C(F)(F)F)c1)CC2	-18.8*	-0.8	/	-0.1	/	/
CN1C(=O)C(=Cc2ccccc2OCc2ccc(Cl)cc2)C(=O)N(C)C1=O	24.9	112.2*	/	4.3	/	/
CC1(O)C[C@]2(C)N(O)C3CCCC[C@@H]3N2O1 (stereo partly drawn)	/	/	7.7	/	1.3	2.9
O=c1c2ccccc2nc(/C=C\c2ccccc2[N+](=O)[O-])n1-c1ccccc1O	-28.8*	0.6	-13.5	-2.2	-5.2	20.7
CC(=O)c1ccc2c(c1)C1C(Cl)C(Sc3ccccc3[N+](=O)[O-])CC1C(c1ccccc1[N+](=O)[O-])N2 (stereo not drawn)	/	/	-12.7	/	-0.3	80.8*
CCN(CC)C(=O)c1ccc(NC(=O)COc2ccccc2F)cc1	12.4	20.8*	-3.9	-2.0	0.3	8.3
COC(=O)[C@@H]1[C@@H](CO)[C@@H]2Cn3c(ccc(-c4ccccc4F)c3=O)[C@H]1N2	1.7	-11.2	/	-32.5	1.3	38.4
NCCc1c(Cc2ccccc2)[nH]c2ccccc12	-19.9*	-0.6	13.1	0.9	2.2	10.4
Clc1cccc(Cl)c1NC1=NCCS1	-3.2	/	-0.8	3.3	3.8	6.3
CCC(=O)OC1CCC2C3CCC4CC(=O)C=CC4(C)C3CCC12C (stereo not drawn)	/	1.9	0.6	-5.4	/	-4.9
COc1ccc(-n2c(-c3ccccc3F)nc3ccccc3c2=O)cc1	3.8	-1.4	2.9	1.1	-1.3	-2.6
